From PubChem BioAssay
Apaf-1 inh – blocks human Apaf-1 apoptosome activity; O14727; reconstituted apoptosome caspase-3 activity, DEVD-Rh110 fluorescence; inhibition, % at 20 µM; 0.71% of 330,000 active; AID 489030; active means inhibition of at least 40% at 20 µM;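 further: plate controls were DMSO wells for no effect and DEVD-CHO caspase inhibitor wells for full effect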
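System: Apoptosome proteins | Medium: Hepes pH 7.5 with detergent and BSA | Also added: Cytochrome c trigger plus (Z-DEVD)2-Rh110 caspase-3 substrate | Incubation: 30 min compound preincubation, 50 min activation, room temperature | Detection: Rhodamine 110 fluorescence at Ex 480/Em 540 nm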
SENP8 block-1 – inhibitors of human SENP8 protease | AID 2540 | inhibition, % at 10 µM | 1.2% of 330,000 active | purified SENP8, Z-RLRGG-aminoluciferin cleavage, luminescence | Q96LD8; in the data active means inhibition above about 50%
SENP6 block – blocks the human protease SENP6; Q9GZR1; Recombinant SENP6 catalytic domain, aminoluciferin luminescence; inhibition, % at 10 µM; 1.8% of 330,000 active; AID 2599;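 active means inhibition above about 50% at the single tested dose, limit read from the data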;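 further: plate controls were DMSO wells with enzyme for no effect and DMSO wells lacking enzyme for full effect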
SENP8 block-2 – blocks human SENP8 cleavage of Nedd8 substrate; 0.64% of 360,000 active; inhibition, % at 20 µM; Q96LD8; AID 602440; recombinant SENP8, Nedd8 substrate fluorescence; in the data active means inhibition mostly above about 40%, no sharp cut-off; inactive means mostly below about 27%
SENP1 inh – blocks the human SENP1 SUMO protease catalytic domain; recombinant SENP1 catalytic domain, CyPet-SUMO1-YPet FRET cleavage; inhibition, % at 10 µM; 0.21% of 360,000 active;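 active means inhibition at least 30% at 10 µM, raw YFP signal under a set limit, fluorescence ratio 0.5 to 1.5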;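 further: 0% = enzyme with DMSO and 100% = no enzyme wells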
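Assay system: hSENP1 catalytic domain, recombinant. Amount: SENP1 enzyme, 20 pM final. Schedule: 50 min reaction, RT, dark. Technique: FRET, CFP and YFP emission. Control set: no-enzyme wells low, DMSO-plus-enzyme wells high control.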
SENP7 block – inhibitors of human SENP7 protease | recombinant SENP7, Z-RLRGG-aminoluciferin luminescence, 40 min | Q9BQF6 | inhibition, % at 5 µM | 1.5% of 330,000 active;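 active means inhibition above about 50% at the single test dose, limit read from the data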;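 further: plate controls were DMSO with enzyme for no effect and no enzyme buffer wells for full effect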
Target sequence (Q9BQF6 706-1050 limits assumed): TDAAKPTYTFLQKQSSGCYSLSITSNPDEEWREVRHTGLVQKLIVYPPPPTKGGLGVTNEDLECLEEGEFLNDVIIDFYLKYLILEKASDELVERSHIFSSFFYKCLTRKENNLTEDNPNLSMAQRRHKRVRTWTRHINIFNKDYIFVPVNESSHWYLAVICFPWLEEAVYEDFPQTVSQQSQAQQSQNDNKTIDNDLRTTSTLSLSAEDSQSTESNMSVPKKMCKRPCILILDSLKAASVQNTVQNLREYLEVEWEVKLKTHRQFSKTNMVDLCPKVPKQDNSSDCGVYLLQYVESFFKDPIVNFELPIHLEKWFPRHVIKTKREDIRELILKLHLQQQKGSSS
SENP8 conf – confirmation of human SENP8 protease inhibitors; shares compounds with SENP7 block; Recombinant SENP8, Z-RLRGG-aminoluciferin luminescence, 60 min; inhibition, % at 12.5 µM; 40% of 6,200 active;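 active means mean inhibition across replicates above about 50%, limit read from the data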
SENP6 confirm – confirmation of human SENP6 protease inhibitors. shares compounds with SENP7 block. recombinant SENP6, Z-RLRGG-aminoluciferin luminescence. inhibition, % at 12.5 µM. 58% of 6,200 active. AID 488915
SENP7 confirm – confirmation of human SENP7 protease inhibitors; shares compounds with SENP7 block; recombinant SENP7, Z-RLRGG-aminoluciferin luminescence, 40 min; 69% of 6,200 active; inhibition, % at 12.5 µM
Casp3 select – caspase-3 inhibition (SENP selectivity assay). shares compounds with SENP7 block. AID 488918. 60% of 6,200 active. inhibition, % at 12.5 µM. purified caspase-3, Z-DEVD-aminoluciferin luminescence, 60 min;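 active means mean inhibition above about 50%, limit read from the data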;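 further: plate controls were enzyme with DMSO for no effect and wells without caspase-3 for full effect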
Luc interf – luminescence interference (SENP counter-screen) | shares compounds with SENP7 block | Pre-incubated SENP8/Z-RLRGG-aminoluciferin, luciferase luminescence interference | inhibition, % at 12.5 µM | 39% of 6,200 active | AID 488919;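 active means mean inhibition above about 50% when retested at one dose, limit read from the data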;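 further: plate controls were DMSO wells with completed reaction for no effect and substrate without enzyme for full effect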
Numbers without * were called inactive. An excerpt weighted towards active compounds, which were near 2.9% of everything screened.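 How the source made its calls, unless noted: active means mean inhibition above about 50% in the one-dose retest (limit read from the data); inactive means the rest.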

Screening COc1c(OC(C)=O)ccc(/C=C/c2ccc3ccccc3n2)c1[N+](=O)[O-] returned Apaf-1 inh 10.3, SENP8 block-1 89.2*, SENP6 block 93.8*, SENP8 block-2 18.8, SENP1 inh 1.8, SENP7 block 90.8*, SENP8 conf 86.0*, SENP6 confirm 96.9*, SENP7 confirm 98.7*, Casp3 select 84.5* and Luc interf 41.4.
Screening Nc1ccc(-c2cnc3ccccc3n2)cc1 returned Apaf-1 inh 2.5, SENP8 block-1 54.6*, SENP6 block 62.1*, SENP8 block-2 -99.9, SENP1 inh -37.1, SENP7 block 62.2*, SENP8 conf 59.0*, SENP6 confirm 55.0*, SENP7 confirm 85.5*, Casp3 select 75.4* and Luc interf 60.6*.
Screening CC1=NN(c2ccc([N+](=O)[O-])cc2)C(=O)/C1=C\N(C)C returned Apaf-1 inh 5.8, SENP8 block-1 93.1*, SENP6 block 96.9*, SENP8 block-2 42.6*, SENP1 inh 2.5, SENP7 block 95.3*, SENP8 conf 95.6*, SENP6 confirm 95.0*, SENP7 confirm 101.8*, Casp3 select 98.3* and Luc interf 95.5*.
`COc1cccc(C(=O)NCCS(=O)(=O)N2CCCC(C)C2)c1` (stereo unspecified) gave SENP8 block-2 11.6 and SENP1 inh 0.0.
COc1cccc(NC(=S)NC(Cc2ccccc2)c2ccccc2)c1 (stereo unspecified) was read as SENP8 block-2 8.4 and SENP1 inh 1.4.
For COc1ccc(C(C(=O)Nc2ccc3c(c2)OCCO3)n2c(=O)c(-c3ccco3)nc3ccccc32)cc1 (stereo unspecified) the results were SENP8 block-2 -274.3 and SENP1 inh -23.5.
Screening Cc1ccsc1C(=O)N/N=C/c1ccc2c(c1)OCO2 returned Apaf-1 inh -5.3, SENP8 block-1 96.1*, SENP6 block 97.0*, SENP8 block-2 -62.8, SENP1 inh 1.4, SENP7 block 100.2*, SENP8 conf 96.1*, SENP6 confirm 100.4*, SENP7 confirm 103.3*, Casp3 select 98.9* and Luc interf 98.9*.
`Cc1ccc(-c2nc(-c3ccncc3)no2)cc1Cl` gave Apaf-1 inh 9.1, SENP8 block-1 23.4, SENP6 block 29.9, SENP8 block-2 11.9, SENP1 inh -1.4, SENP7 block 54.8*, SENP8 conf 22.7, SENP6 confirm 20.2, SENP7 confirm 34.7, Casp3 select 38.6 and Luc interf 10.8.
`O=c1c2cc(-c3ccccc3)sc2nc2n1CCC2` gave Apaf-1 inh 6.7, SENP8 block-1 68.6*, SENP6 block 74.5*, SENP7 block 72.4*, SENP8 conf 19.2, SENP6 confirm 68.9*, SENP7 confirm 92.3*, Casp3 select 31.1 and Luc interf -3.6.
Cc1ccc(CN2C(=O)CSCC2(C)C(=O)NC(C)C)cc1 (stereo unspecified) was read as SENP8 block-2 10.9 and SENP1 inh 3.4.
Screening Cc1nc(NCc2ccco2)c2c(C)c(C)sc2n1 returned Apaf-1 inh -21.6, SENP8 block-1 -1.5, SENP6 block 10.9, SENP8 block-2 -2.4, SENP1 inh 1.2 and SENP7 block 1.3.
